# Screening results (PubChem)
# An excerpt weighted towards active compounds, which were near 3.4% of everything screened.
# IMP-1 inhibitor: IMP-1 metallo-beta-lactamase inhibitors, primary screen, biochemical, epi-absorbance readout, Pseudomonas aeruginosa enzyme | metallo-beta-lactamase IMP-1 (Pseudomonas aeruginosa) | purified IMP-1, nitrocefin hydrolysis, epi-absorbance fluorescence | inhibition, % at 5.6 µM | hit rate 0.45% among 290,000;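 active means inhibition above the mean plus 3 SD of all compounds in the same screening run, cut at about 4.5% in these data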;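 further: 0% = IMP-1 with DMSO and 100% = DMSO wells lacking enzyme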
#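 System: purified IMP-1 / Input: IMP-1 dispensed at 0.2 nM / Medium: 50 mM HEPES pH 7.1, 50 µM ZnSO4, 0.05% Brij 35 / Timing: 15 min enzyme–compound preincubation, then 25 min nitrocefin reaction, 25 °C / Technique: plate fluorescence quenching by hydrolysis product, ex 480/em 530 nm / Repeats: singlicate testing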
# CHT PAM: CHT positive allosteric modulators, primary screen, cell-based, membrane potential dye, choline EC20; High affinity choline transporter 1 (Homo sapiens), Q9GZV3; CHT-expressing cells; active compounds read high; LV-AA mutant CHT in HEK293 cells; B-score at 10 µM; hit rate 0.49% among 310,000; AID 488977, 2010;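 active means initial fluorescence not abnormally high and integrated response B-score, plate-corrected, over 3 SD above library mean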
# CHT block: inhibitors of human choline transporter CHT; hit rate 0.86% among 310,000; B-score at 10 µM; High affinity choline transporter 1 (Homo sapiens), Q9GZV3; CHT-expressing cells, membrane potential dye, choline response; active compounds read low;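 active means B-score over 3 SD under the library average, and starting fluorescence ratio not unusually high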;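 further: choline stimulus applied at its EC90 after an EC20 pre-addition; B-score computed on integrated fluorescence ratio after choline addition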
# VIM-2 inh: VIM-2 metallo-beta-lactamase inhibitors, primary screen, biochemical, epi-absorbance readout, Pseudomonas aeruginosa enzyme | inhibition, % at 5.6 µM | purified VIM-2, nitrocefin hydrolysis, epi-absorbance fluorescence | hit rate 0.89% among 290,000 | AID 1527, 2009;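 active means inhibition above the mean of all tested compounds plus 3 SD, cutoff set per screening run, cut at about 7.5% in these data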;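 further: red hydrolysis product quenches plate fluorescence so inhibitors raise well fluorescence; 0% = enzyme with DMSO and 100% = DMSO without enzyme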
# TMEM16A act: TMEM16A chloride channel activators or potentiators, primary screen, cell-based, HTS; B-score at 10 µM; HEK293 TMEM16A/YFP-H148Q/I152L, iodide quench fluorescence; active compounds read low; hit rate 0.3% among 340,000; Anoctamin-1 (Mus musculus), Q8BHY3;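 active means fluorescence-ratio B-score plate-corrected deviation score at least 3 library SD below zero, with starting fluorescence score within 5 deviations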;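 further: channel opened by trigger with iodide after compound preincubation; score built on the fluorescence ratio of max minus min over baseline; more negative score means more quench and so TMEM16A activation or potentiation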
# Target sequence (Q8BHY3 whole entry, looked up): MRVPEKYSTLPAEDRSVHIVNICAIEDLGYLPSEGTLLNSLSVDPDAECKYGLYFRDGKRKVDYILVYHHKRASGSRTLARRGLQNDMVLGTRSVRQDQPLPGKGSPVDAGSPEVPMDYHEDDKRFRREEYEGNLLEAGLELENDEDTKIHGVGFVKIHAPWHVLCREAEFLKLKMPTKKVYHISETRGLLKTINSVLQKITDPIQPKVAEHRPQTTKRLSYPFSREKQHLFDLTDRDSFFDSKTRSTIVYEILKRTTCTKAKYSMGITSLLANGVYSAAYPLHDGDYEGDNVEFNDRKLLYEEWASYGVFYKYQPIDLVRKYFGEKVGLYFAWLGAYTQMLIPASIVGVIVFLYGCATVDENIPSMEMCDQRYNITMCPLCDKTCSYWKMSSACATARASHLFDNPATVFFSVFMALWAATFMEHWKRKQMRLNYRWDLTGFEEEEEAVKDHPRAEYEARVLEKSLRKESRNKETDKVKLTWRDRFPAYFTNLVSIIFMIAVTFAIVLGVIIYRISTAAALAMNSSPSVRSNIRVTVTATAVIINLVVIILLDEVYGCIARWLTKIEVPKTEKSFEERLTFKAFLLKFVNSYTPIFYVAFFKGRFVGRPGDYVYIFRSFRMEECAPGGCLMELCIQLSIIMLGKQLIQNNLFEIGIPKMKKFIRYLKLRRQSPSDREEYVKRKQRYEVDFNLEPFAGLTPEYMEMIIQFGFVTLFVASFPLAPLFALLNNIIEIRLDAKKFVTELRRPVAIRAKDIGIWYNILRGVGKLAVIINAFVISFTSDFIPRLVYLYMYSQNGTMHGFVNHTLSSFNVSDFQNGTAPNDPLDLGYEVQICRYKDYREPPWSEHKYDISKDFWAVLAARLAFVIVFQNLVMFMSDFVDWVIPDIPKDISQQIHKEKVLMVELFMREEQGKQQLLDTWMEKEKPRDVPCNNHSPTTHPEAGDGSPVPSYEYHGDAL
# TMEM16A inh: TMEM16A chloride channel inhibitors, primary screen, cell-based, HTS. hit rate 1.2% among 310,000. normalized B-score (activity score, 25-100; higher = stronger inhibition) at 10 µM. AID 588511, 2011. Anoctamin-1 (Mus musculus), Q8BHY3. HEK293 TMEM16A/YFP iodide influx fluorescence, ionomycin;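 active means ratio plate-corrected score three or more library SD toward inhibition, starting fluorescence score within five deviations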;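 further: score derived from kinetic fluorescence span divided by baseline fluorescence per well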
# CHT activ conf: CHT activators, confirmation, cell-based, membrane potential dye, duplicate. activation, % at 10 µM. CHT-expressing cells, membrane potential dye fluorescence (FDSS); % of choline EC20–EC90 response window; HEK293 expressing CHT LV-AA mutant; choline added at its EC20. AID 504833, 2011. shares compounds with CHT PAM. hit rate 91% among 2,500;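 active means primary screen active, with duplicate mean activation above negative control mean plus 3 SD, cut at about 11% in these data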
# HEK293 MP dye: membrane potential response in parental HEK293 cells, counter-screen for CHT activator project, cell-based, membrane potential dye; shares compounds with CHT PAM; membrane potential dye fluorescence (FDSS); measured after EC20 choline addition; ratio readout change at 10 µM, hits read low; hit rate 62% among 2,500;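 active means duplicate-averaged ratio beyond 3 SD from buffer wells, up or down, though filed actives are nearly all decreases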
# * hit, by the source's call; i = inactive; . = not tested or not shown.
SMILES,IMP-1 inhibitor,CHT PAM,CHT block,VIM-2 inh,TMEM16A act,TMEM16A inh,CHT activ conf,HEK293 MP dye
C(=N\Nc1nn2cnnc2c2ccccc12)/c1ccco1,-1,i,i,3,i,i,35*,-28*
COC(=O)c1cc(S(=O)(=O)NCc2ccc(Br)cc2)c[nH]1,0,i,i,0,i,i,.,.
Clc1cncc(Cl)c1N/N=C/c1ccncc1,-3,i,i,4,i,i,51*,-53*
CC1(C)CC(NCCN2CCN(C3=CC(=C(C#N)C#N)CC(C)(C)C3)CC2)=CC(=C(C#N)C#N)C1,-1,i,i,-2,i,i,.,.
Cc1cccc2sc(NC(=O)Cn3c(C)csc3=O)nc12,.,.,.,.,i,.,.,.
Cc1cc(NC(=O)c2c(C)noc2C)no1,0,i,i,1,i,i,.,.
O=C(NNc1ccc(Cl)cc1)C1CCC1,-3,i,i,-1,i,i,14*,i
NCc1cc2c3c(c1)CCCN3CCC2,-2,i,i,9.0*,i,i,13*,-100*
Cc1ccc(S(=O)(=O)N2CCC(C(=O)Nc3ncccc3O)CC2)cc1,.,.,.,.,i,.,.,.
O=C(NNC(=O)c1cc(-c2cccnc2)nc2ccccc12)Nc1ccc(Cl)cc1,-3,i,i,-3,i,i,.,.
CCCc1nc2ccccc2c(=O)n1/N=C/c1ccccc1O,0,i,i,-2,i,i,.,.
Cc1ccc(COn2c(-c3ccc(Cl)cc3Cl)nc3ncccc32)cc1,-5,6.6*,i,-3,i,i,31*,i
COc1ccc(C(CCNCc2ccc(N(C)C)cc2)c2ccccc2)cc1 (configuration not stated),-3,7*,i,-1,i,i,9,i
COc1ccc(-c2cc(C)no2)cc1S(=O)(=O)NCCCN1CCCCCC1,0,i,i,2,i,i,.,.
CCC(=O)N1CCN(c2ccccc2NC(=O)c2ccc([N+](=O)[O-])o2)CC1,-3,8.9*,i,-4,i,i,12*,i
C=CCn1cc(C(=O)OCC)c(=O)c2cc(F)c(F)cc21,-2,7*,i,-2,i,i,48*,-56*
NS(=O)(=O)c1ccc(CCNC(=O)CNCCc2ccccc2)cc1,-1,i,i,0,i,i,.,.
CCN1CCN(c2nc3c(c(=O)[nH]c(=O)n3C)n2CCSc2nc3ccccc3s2)CC1,-6,13*,i,-8,i,i,40*,-45*
Cc1ccc(OCc2nc(C#N)c(N3CCN(Cc4ccccc4)CC3)o2)cc1,-4,11*,i,0,i,i,33*,i
COc1ccc(OC)c(-c2nnc3n2N=C(c2ccc(OC)c(OC)c2)CS3)c1,.,.,.,.,i,.,.,.
O=C1CCN(Cc2ccccc2)CCN1[C@H](COc1ccccc1)Cc1ccccc1,-2,6.7*,i,-3,i,i,24*,i
Cc1cc2ncn(-c3ncnc4scc(-c5ccccc5)c34)c2cc1C,-2,8.4*,i,-1,i,i,21*,i
Cc1ccc2cc(C)c(NCCO)nc2c1,1,8.1*,i,3,i,i,31*,-52*
COc1ccc(NC(=O)N2CCCC2C(=O)NCc2cccs2)cc1 (configuration not stated),-1,i,i,0,i,i,.,.
CCc1ccc(N2CC(C(=O)Nc3nc4ccc(S(C)(=O)=O)cc4s3)CC2=O)cc1 (configuration not stated),-1,i,i,-1,i,i,.,.
SMILES,IMP-1 inhibitor,CHT PAM,CHT block,VIM-2 inh,TMEM16A act,TMEM16A inh,CHT activ conf,HEK293 MP dye
CC1CC(C)CN(S(=O)(=O)c2ccc(C(=O)N(c3ccccn3)C3CCCCC3)cc2)C1 (configuration not stated),-2,i,i,-2,i,i,21*,i
C[C@]12C=CC(=O)C=C1CC[C@@H]1C2=CC[C@]2(C)[C@@H](C(=O)CN3CCN(c4cc(N5CCCC5)nc(N5CCCC5)n4)CC3)CC[C@@H]12,.,8.2*,i,.,i,i,49*,-76*
c1ccc(CN2c3ccccc3-c3nc4ccccc4n3C2c2ccccn2)cc1 (configuration not stated),-3,6.4*,i,-3,i,i,52*,i
CCCn1c(N2CCN(Cc3cccc(C)c3)CC2)nc2c1c(=O)[nH]c(=O)n2C,-4,i,i,-3,i,i,12*,-28*
O=C1C(Cl)=C(Nc2ccccc2)C(=O)c2ccccc21,-1,i,i,1,i,i,.,.
COc1ccc(NCc2nc3ccccc3n2CCOc2ccccc2)cc1,-5,6.4*,i,-3,i,i,24*,i
C=CCn1c(NS(=O)(=O)c2ccccc2)c(S(=O)(=O)c2ccc(C)cc2)c2nc3ccccc3nc21,-2,i,i,-2,i,i,.,.
CC(=O)c1ccccc1OCCOc1ccccc1C(C)=O,-3,i,i,-1,i,i,.,.
Cn1ccnc1C(=O)c1cc(SCC(=O)NC2CC2)nc2ccccc12,-3,i,i,-3,i,i,.,.
Cc1cc(N2CCCC2)nc2ccccc12,-3,i,i,0,i,i,48*,-58*
CCOc1ccccc1-n1c(SCC(=O)Nc2nccs2)nnc1-c1ccoc1C,-3,i,i,-4,i,i,3,i
CCN1C[C@@H]2[C@@H]3C(=O)N(C)C(=O)[C@@H]3[C@](Cc3ccccc3)(C1=O)N2C(=O)c1ccc(Cl)c(Cl)c1,.,.,.,.,i,.,.,.
Cn1c(=O)c2c(nc(N3CCN(C(=O)c4ccco4)CC3)n2CCSc2ncccn2)n(C)c1=O,0,7.1*,i,-1,i,i,57*,-58*
